Series [1] in a line: Half life period of compound was determined at a dose of 3 mg/kg by intravenous administration. In kind it is ADME, organism-based. Also noted: dose 3 mg/kg, route intravenous. The note with it: rat, in vivo. In a few lines:
(§1)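 Rats, n = 3 per route, dosed by iv injection at 3 mg/kg or oral gavage at 5 mg/kg. Plasma analysed by LC/MS–MS with LXA₄ as internal standard on a C18 column (10–80% gradient over 2 min). For methyl ester dosing, the plasma acid formed by hydrolysis was the analyte quantified. Outputs: T1/2, clearance, AUCall, Cmax, Tmax, F.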

Series [2] is described as follows: Area under curve after intravenous administration at 3 mg/kg. In kind it is ADME, organism-based. Also noted: dose 3 mg/kg, route intravenous. The note with it: rat, in vivo. In a few lines: as §1
Another series has as its system Mus sp. As to the kind of experiment: (§2) Inhibition of the edema formation by compound was determined in mice. In kind it is functional, organism-based. Summed up: (§3)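 Mice given ionophore on the ear with topical coapplication of compound at 100, 300 and 600 µg/cm², vehicle and ionophore controls alongside. Euthanized at 24 h. Ear weight taken as edema. Peroxidase (granulocytes) and elastase (neutrophils) activities measured in ear homogenates. N = 8–10 mice per group, mean ± SEM.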

Series [3] in a line: Half life period of compound was determined after peroral administration. In kind it is ADME, organism-based. The note with it: rat, in vivo, po. Summed up:
as §1

Series [4] can be described thus: Bioavailability of compound in dog was determined after peroral administration. In kind it is ADME, organism-based, Canis lupus familiaris. The conditions noted are these: in vivo, po. In a few lines: (§4)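 Dogs dosed iv at 2 mg/kg or orally at 2 mg/kg. Plasma parameters derived were half-life, Cmax, Tmax and oral bioavailability (F).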
The nature of series [5]: Half life period of compound was determined after intravenous administration at 2 mg/kg. In kind it is ADME, organism-based, Canis lupus familiaris. The arrangement: dose 2 mg/kg, route intravenous. The note with it: dog, in vivo. In a few lines: as §4
The nature of series [6]: Tmax was measured in rats after peroral administration at 5 mg/kg. In kind it is ADME, organism-based. Also noted: dose 5 mg/kg, route oral. The conditions noted are these: rat, in vivo, po. In a few lines:
as §1

In a further series the test system is Rattus norvegicus. Nature of the series: Compound clearance in rats was measured after intravenous administration at 3 mg/kg. In kind it is ADME, organism-based. The conditions noted are these: in vivo. The arrangement: dose 3 mg/kg, route intravenous. In a few lines:
as §1

The nature of series [7]: F value of compound in rats was determined after peroral administration. In kind it is ADME, organism-based. The note with it: rat, in vivo, po. Summed up: as §1
Series [8] can be described thus: Half life period of compound was determined after peroral administration at 2 mg/kg. The note with it: dog, in vivo, po. In kind it is ADME, organism-based, Canis lupus familiaris. The arrangement: dose 2 mg/kg, route oral. Summed up: as §4
Series [9] can be described thus: Oral bioavailability in rat. In kind it is ADME, organism-based. The note with it: in vivo. In a few lines:
as §1

The next series concerns Mus musculus. The description is as §2. In kind it is functional, organism-based. In a few lines: as §3
The nature of series [10]: Bioavailability value of compound in rats was determined after peroral administration. In kind it is ADME, organism-based. The conditions noted are these: rat, in vivo, po. Summed up: as §1

One may read the half-life as the time needed for the level to fall by half in the phase considered. Low values mean fast loss, high ones slow loss. As usually defined, the AUC is concentration integrated over time. The term bioavailability denotes dose-corrected exposure relative to a reference, in per cent. Low values mean little systemic uptake, high ones much systemic uptake. By Tmax is commonly meant the time from dosing to the highest level. For `O=C(O)COC[C@H](O)[C@H](O)/C=C/C=C/C#C/C=C/[C@H](O)COc1ccc(F)cc1`, the half-life was 138 min in series [1], 132 min in series [3], 162 min in series [5] and 192 min in series [8]. In series [2], the AUC turned out to be 7000 ng·h/mL. In the series on Mus sp., the ED50 is less than 300 µg/cm². Further, the bioavailability in series [4] was found to be 40%; in series [7] it was 14%. Further, the Tmax in [6] came out at 78 min. The compound also came in with a Cl in the series with Rattus norvegicus of 7 mL/min/kg.
On to `O=C(O)CCC[C@H](O)[C@H](O)/C=C/C=C/C#C/C=C/[C@@H](O)COc1ccc(F)cc1`, for which the results for the half-life in series [1] and in series [3] were 6 min and 108 min, respectively. The same compound had an AUC in series [2] of 900 ng·h/mL. The same compound had a bioavailability in series [9] of 28%. In addition, in series [6], the time of peak concentration (Tmax) was found to be 30 min. For the same compound, the Cl in the series on Rattus norvegicus is 58 mL/min/kg.
For `O=C(O)COC[C@H](O)[C@H](O)/C=C/C=C/C=C/C=C/[C@H](O)COc1ccc(F)cc1`, the half-life in [1] was 78 min; in series [3], 66 min. Moreover, the AUC in series [2] stood at 1000 ng·h/mL. Further, the IC50 with Mus musculus is reported as less than 300 ug cm**-2. In series [9], the bioavailability was 4%. The Tmax in series [6] is 30 min. For the same compound, in the series with Rattus norvegicus, the Cl amounted to 50 mL/min/kg.
On to `COC(=O)CCCC(O)C(O)/C=C/C=C/C=C/C=C/[C@H](O)COc1ccc(F)cc1` (single isomer, unassigned), for which the figures for the half-life in [1] and in series [3] were 18 min and 30 min, respectively. In addition, the AUC in series [2] worked out at 1000 ng·h/mL. In addition, in series [9], the bioavailability was 12%. Also, the Tmax in series [6] was determined as 30 min. In addition, the Cl in the series with Rattus norvegicus came to 51 mL/min/kg.
For the compound `O=C(O)CCCC(O)C(O)/C=C/C=C/C=C/C=C/[C@H](O)COc1ccc(F)cc1` (single isomer, unassigned), the half-life was 12 min in series [1] and 66 min in series [3]. In addition, the AUC in series [2] came out at 1800 ng·h/mL. The compound also registered a bioavailability in series [10] of 13%. In addition, in [6], the Tmax turned out to be 60 min. The Cl in the series on Rattus norvegicus worked out at 28 mL/min/kg.

(Values after ChEMBL document CHEMBL1149150, “Novel 3-oxa lipoxin A4 analogues with enhanced chemical and metabolic stability have anti-inflammatory activity in vivo” (J Med Chem, 2004).)
